Assay [1] addresses T1, E. coli topoisomerase I (Escherichia coli, UniProt P06612).
T1 sequence (P06612 1-865): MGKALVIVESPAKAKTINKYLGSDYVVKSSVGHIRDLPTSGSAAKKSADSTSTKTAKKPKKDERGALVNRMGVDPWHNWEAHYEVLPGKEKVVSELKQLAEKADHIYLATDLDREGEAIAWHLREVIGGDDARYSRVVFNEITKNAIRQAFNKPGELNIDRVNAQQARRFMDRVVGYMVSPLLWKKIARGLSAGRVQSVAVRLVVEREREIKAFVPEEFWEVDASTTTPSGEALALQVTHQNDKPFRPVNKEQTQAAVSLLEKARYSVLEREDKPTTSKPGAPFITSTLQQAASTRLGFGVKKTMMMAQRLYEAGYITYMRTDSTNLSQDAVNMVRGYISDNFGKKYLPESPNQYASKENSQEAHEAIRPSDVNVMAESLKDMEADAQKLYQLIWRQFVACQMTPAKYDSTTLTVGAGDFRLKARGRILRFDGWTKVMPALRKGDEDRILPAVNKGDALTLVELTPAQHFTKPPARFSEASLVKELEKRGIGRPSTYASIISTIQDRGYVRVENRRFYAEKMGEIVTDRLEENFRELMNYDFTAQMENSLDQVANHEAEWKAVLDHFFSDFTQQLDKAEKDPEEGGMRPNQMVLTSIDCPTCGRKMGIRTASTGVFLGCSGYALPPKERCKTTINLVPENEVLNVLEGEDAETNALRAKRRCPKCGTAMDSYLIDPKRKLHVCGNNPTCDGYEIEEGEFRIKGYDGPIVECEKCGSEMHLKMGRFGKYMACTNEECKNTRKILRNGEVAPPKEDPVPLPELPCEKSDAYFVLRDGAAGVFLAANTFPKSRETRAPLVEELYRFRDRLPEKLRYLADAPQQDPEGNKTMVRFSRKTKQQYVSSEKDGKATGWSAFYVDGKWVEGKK
Briefly: Relaxation activity of E. coli topoisomerase I. The assay is classed as biochemical.

The subject of assay [2] is multidrug-resistant (MDR) strains of clinically relevant Staphylococcus aureus. The following applies: natural olympicin A; cited from earlier work.
Assay [3] has as its system S. aureus Newman. The assay is described as follows: Membrane potential, DiOC2. As to conditions: DiOC2(3); up to 4× MIC. The format is cell-based, Staphylococcus aureus. The gist of the method: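 Flow cytometry with the membrane-potential probe DiOC2(3) on S. aureus Newman grown in Mueller–Hinton II to OD600nm ≈ 0.3 and exposed to test compound. CCCP served as positive control and vancomycin as negative control. Three biological replicates were run.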

The target of assay [4] is E. coli topoisomerase IV (Escherichia coli, UniProt P0AFI2+P20083). Briefly: E. coli topoisomerase IV decatenation assay. The format is biochemical.
Chain of E. coli topoisomerase IV (P0AFI2 whole entry): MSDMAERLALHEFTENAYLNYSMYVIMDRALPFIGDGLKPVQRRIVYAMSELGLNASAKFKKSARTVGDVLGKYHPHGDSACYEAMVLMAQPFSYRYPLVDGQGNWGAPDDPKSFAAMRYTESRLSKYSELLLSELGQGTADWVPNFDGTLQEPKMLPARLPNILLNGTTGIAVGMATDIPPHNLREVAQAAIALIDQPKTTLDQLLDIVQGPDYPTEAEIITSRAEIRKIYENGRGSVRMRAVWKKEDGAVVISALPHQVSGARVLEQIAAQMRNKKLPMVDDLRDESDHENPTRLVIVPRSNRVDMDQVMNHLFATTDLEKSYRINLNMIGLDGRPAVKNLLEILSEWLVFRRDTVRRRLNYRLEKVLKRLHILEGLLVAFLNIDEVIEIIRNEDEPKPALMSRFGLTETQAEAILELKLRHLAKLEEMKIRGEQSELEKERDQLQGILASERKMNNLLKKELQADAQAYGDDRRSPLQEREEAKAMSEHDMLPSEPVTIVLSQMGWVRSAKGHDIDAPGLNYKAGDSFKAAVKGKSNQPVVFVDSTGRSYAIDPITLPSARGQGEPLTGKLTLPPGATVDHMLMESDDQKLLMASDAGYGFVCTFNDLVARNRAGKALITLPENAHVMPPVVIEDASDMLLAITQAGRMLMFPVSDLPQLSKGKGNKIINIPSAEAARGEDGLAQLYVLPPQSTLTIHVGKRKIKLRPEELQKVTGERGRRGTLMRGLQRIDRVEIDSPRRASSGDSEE
Chain of E. coli topoisomerase IV (P20083 whole entry): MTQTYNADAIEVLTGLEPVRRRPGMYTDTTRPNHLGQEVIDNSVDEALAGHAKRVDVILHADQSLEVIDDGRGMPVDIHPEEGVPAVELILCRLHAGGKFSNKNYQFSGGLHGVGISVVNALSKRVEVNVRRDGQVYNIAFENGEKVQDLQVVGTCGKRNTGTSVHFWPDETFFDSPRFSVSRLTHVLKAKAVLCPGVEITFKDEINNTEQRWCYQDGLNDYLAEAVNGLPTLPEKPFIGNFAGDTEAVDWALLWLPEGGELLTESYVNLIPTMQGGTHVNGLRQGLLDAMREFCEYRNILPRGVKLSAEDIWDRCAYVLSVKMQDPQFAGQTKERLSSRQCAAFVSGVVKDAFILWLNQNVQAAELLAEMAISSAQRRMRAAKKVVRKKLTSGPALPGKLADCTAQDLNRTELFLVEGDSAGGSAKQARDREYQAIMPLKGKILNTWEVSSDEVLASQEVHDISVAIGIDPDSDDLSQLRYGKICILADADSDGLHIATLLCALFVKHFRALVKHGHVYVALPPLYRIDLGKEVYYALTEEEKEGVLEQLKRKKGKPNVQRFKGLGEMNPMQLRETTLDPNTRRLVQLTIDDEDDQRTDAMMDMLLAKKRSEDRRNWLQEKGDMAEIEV
Assay [5] concerns S. aureus Newman. Briefly: Macromolecular synthesis. The format is cell-based, Staphylococcus aureus. As to conditions: 4× MIC.
The target in assay [6] is Mycobacterium tuberculosis MurE ligase. The following applies: read-out: MurE ligase IC50; ATP-dependent MurE ligase; cited from earlier work.
The test system of assay [7] is Clostridium difficile. As to conditions: synthetic olympicin A; cited from earlier work.
Assay [8] deals with M. tuberculosis (H37Rv). The assay is described as follows: MIC, microbroth dilution, M. tuberculosis. The format is cell-based. As to conditions: Mycobacterium tuberculosis, read-out: MIC M. tuberculosis (H37Rv).
Assay [9] concerns E. faecalis (ATCC 33186). Briefly: microbe, parasite or virus in culture. The assay is classed as cell-based. As to conditions: Enterococcus faecalis, ATCC33186, read-out: MIC E. faecalis (ATCC 33186).
Assay [10] relates to S. aureus Newman. The assay is described as follows: Time kill experiments. The format is cell-based, Staphylococcus aureus. As to conditions: for type of killing (bactericidal / bacteriostatic): time kill, up to 24 h.
Assay [11] deals with S. aureus Newman. Briefly: Selection of spontaneous mutants. The format is cell-based, Staphylococcus aureus. As to conditions: concentrations between 1× and 4× MIC.
In assay [12] the test system is Gram-positive bacteria tested (E. faecalis, MSSA, and MRSA). The assay is described as follows: MIC range over the Gram-positive bacteria tested. The assay is classed as cell-based, Enterococcus faecalis, Staphylococcus aureus. The following applies: range over E. faecalis and S. aureus (MSSA, MRSA) strains.
Assay [13] relates to S. aureus Newman. Briefly: microbe, parasite or virus in culture. The format is cell-based. The following applies: Staphylococcus aureus, read-out: MIC against S. aureus Newman.

Values after ≈ are worked out from the molar mass of the structure shown.

As for `CC[C@H](C)C(=O)c1c(O)cc(O)cc1OC/C=C(\C)CCC=C(C)C` [Compound 2a, (S,E)-1-(2-((3,7-Dimethylocta-2,6-dien-1-yl)oxy)-4,6-dihydroxyphenyl)-2-methylbutan-1-one], the half-maximal inhibitory concentration (IC50) was more than 500 µM in assay [1], 30 to 60 µM in [4] and 75 µM in assay [6]. In addition, in assay [2], the “MIC against a panel of MDR S. aureus strains” value is 0.5 to 1 µg/mL. Besides, in [2], the “previously reported anti S. aureus activity (MIC)” value is 0.5 to 1 µg/mL. The “effect on membrane potential” value in assay [3] is “dissipated the membrane potential”. Further, the “effect on macromolecular synthesis (DNA, RNA, protein)” value (“effect on macromolecular synthesis” for short) in [5] is reported as “Several key biosynthetic processes were simultaneously inhibited”. In addition, the “MIC against Clostridium difficile” value in assay [7] was 1 to 2 µg/mL. Besides, in assay [8], the MIC was found to be 200 µg/mL (≈ 577 µM).
`CCC(C)C(=O)c1c(O)cc(O)cc1OC/C=C(\C)CCC=C(C)C` (stereo not drawn) [Compound 2b, (E)-1-(2-((3,7-Dimethylocta-2,6-dien-1-yl)oxy)-4,6-dihydroxyphenyl)-2-methylbutan-1-one]: in assay [9], the MIC stood at 1.56 µg/mL (≈ 4.5 µM).
For `CCCCCCCCOc1cc(O)cc(O)c1C(=O)C(C)CC` (stereo not drawn) [Compound 2e, 1-(2,4-Dihydroxy-6-(octyloxy)phenyl)-2-methylbutan-1-one], the IC50 is more than 500 µM in assay [1] and 30 to 60 µM in assay [4].
Take `CC1(C)C2CC=C(/C=C/C(=O)c3ccc(O)cc3O)C1C2` (stereo not drawn) [Compound 3g, (E)-1-(2,4-Dihydroxyphenyl)-3-(6,6-dimethylbicyclo[3.1.1]hept-2-en-2-yl)prop-2-en-1-one]: the IC50 in [1] is more than 500 µM; in assay [4], 60 to 120 µM. The “time required to achieve a 3 log reduction in cells” value in assay [10] (at its MIC (1×)) was “up to 24 h”. The “type of killing (bactericidal / bacteriostatic)” value in assay [10] is reported as “concentration-dependent killing”. Also, the “effect on membrane potential” value in [3] is on record as “dissipated the membrane potential”. For the same compound, the “effect on macromolecular synthesis” value in [5] is “Several key biosynthetic processes were simultaneously inhibited”. Further, in [11], the “frequency of spontaneous mutants” value is “could not be selected”.
Regarding `CC1(C)C2CC=C(C3CC(=O)c4ccc(O)cc4O3)C1C2` (stereo not drawn) [Compound 3j, 2-(6,6-Dimethylbicyclo[3.1.1]hept-2-en-2-yl)-7-hydroxychroman-4-one], the “MIC range against Gram-positive bacteria tested” value in [12] was “largely inactive”.
Consider `CC(C)=CCCC(C)CC1CC(=O)c2c(O)cccc2O1` (stereo not drawn) [Compound 3l, 2-(2,6-Dimethylhept-5-en-1-yl)-5-hydroxychroman-4-one], for which the “MIC range against Gram-positive bacteria tested” value in [12] is “not active”.
In the case of `CCCCCCCC1CC(=O)c2c(O)cc(O)cc2O1` (stereo not drawn) [Compound 5f, 2-Heptyl-5,7-dihydroxychroman-4-one], the IC50 in [1] was more than 500 µM; in [4], 120 to 250 µM.
Regarding `CC(C)=CCCC(C)CC1CC(=O)c2c(O)cc(O)cc2O1` (stereo not drawn) [Compound 5j, 2-(2,6-Dimethylhept-5-en-1-yl)-5,7-dihydroxychroman-4-one], in [3], the “effect on membrane potential” value was “dissipated the membrane potential”. Also, the “effect on macromolecular synthesis” value in assay [5] is given as “Several key biosynthetic processes were simultaneously inhibited”. Further, the “frequency of spontaneous mutants” value in assay [11] is listed as “could not be selected”.
Consider `C=CCOc1ccccc1/C=C/C(=O)c1ccc(O)cc1O` [Compound 8a, (E)-3-(2-(Allyloxy)phenyl)-1-(2,4-dihydroxyphenyl)prop-2-en-1-one], for which the half-maximal inhibitory concentration (IC50) in assay [1] was more than 500 µM; in assay [4] it was 250 to 500 µM. For the same compound, in assay [10], the “type of killing (bactericidal / bacteriostatic)” value was “rapidly bactericidal”. In addition, the “effect on macromolecular synthesis” value in assay [5] was “Several key biosynthetic processes were simultaneously inhibited”. Further, the “frequency of spontaneous mutants” value in assay [11] was “could not be selected”.
On to `CCCCCCOc1ccccc1/C=C/C(=O)c1ccc(O)cc1O` [Compound 8b, (E)-1-(2,4-Dihydroxyphenyl)-3-(2-(hexyloxy)phenyl)prop-2-en-1-one], for which the IC50 in [1] was more than 500 µM; in [4], 60 to 120 µM.
For the compound `O=C(/C=C/c1ccc(N2CCCCC2)cc1)c1ccc(O)cc1O` [Compound 8d, (E)-1-(2,4-Dihydroxyphenyl)-3-(4-(piperidin-1-yl)phenyl)prop-2-en-1-one], the IC50 in [1] was more than 500 µM; in [4], 500 to 1000 µM. Further, the “type of killing (bactericidal / bacteriostatic)” value in assay [10] is recorded as “entirely bacteriostatic”. Also, in assay [3], the “effect on membrane potential” value is reported as “dissipated the membrane potential”. Besides, the “effect on macromolecular synthesis” value in [5] is recorded as “Several key biosynthetic processes were simultaneously inhibited”. Besides, in assay [13], the MIC stood at 6.25 µg/mL (≈ 19.3 µM).
Consider `CCCCCCOc1ccccc1C1CC(=O)c2ccc(O)cc2O1` (stereo not drawn) [Compound 8j, 2-(2-(Hexyloxy)phenyl)-7-hydroxychroman-4-one], for which the half-inhibitory concentration (IC50) is more than 500 µM in assay [1] and more than 1000 µM in assay [4].
Consider `CCCCCCCCOc1ccccc1C1CC(=O)c2ccc(O)cc2O1` (stereo not drawn) [Compound 8k, 7-Hydroxy-2-(2-(octyloxy)phenyl)chroman-4-one], for which the half-inhibitory concentration (IC50) in assay [1] was more than 500 µM; in assay [4], more than 1000 µM.
Take `O=C(O)c1cn(C2CC2)c2cc(N3CCNCC3)c(F)cc2c1=O` [ciprofloxacin]: the MIC in assay [13] worked out at 0.25 µg/mL (≈ 0.754 µM).
Take `CC[C@H]1OC(=O)[C@H](C)[C@@H](O[C@H]2C[C@@](C)(OC)[C@@H](O)[C@H](C)O2)[C@H](C)[C@@H](O[C@@H]2O[C@H](C)C[C@H](N(C)C)[C@H]2O)[C@](C)(O)C[C@@H](C)C(=O)[C@H](C)[C@@H](O)[C@]1(C)O` [erythromycin]: in [13], the MIC was determined as 0.78 µg/mL (≈ 1.06 µM).
As to `C/C(=C\C(=O)OCCCCCCCCC(=O)O)C[C@@H]1OC[C@H](C[C@@H]2O[C@H]2[C@@H](C)[C@H](C)O)[C@@H](O)[C@H]1O` [mupirocin, reference compound], the “type of killing (bactericidal / bacteriostatic)” value in [10] is “either bacteriostatic or slowly bactericidal”.
Take `CN[C@H](CC(C)C)C(=O)N[C@H]1C(=O)N[C@@H](CC(N)=O)C(=O)N[C@H]2C(=O)N[C@H]3C(=O)N[C@H](C(=O)N[C@H](C(=O)O)c4cc(O)cc(O)c4-c4cc3ccc4O)[C@H](O)c3ccc(c(Cl)c3)Oc3cc2cc(c3O[C@@H]2O[C@H](CO)[C@@H](O)[C@H](O)[C@H]2O[C@H]2C[C@](C)(N)[C@H](O)[C@H](C)O2)Oc2ccc(cc2Cl)[C@H]1O` [vancomycin, reference compound]: in [10], the “type of killing (bactericidal / bacteriostatic)” value is listed as “either bacteriostatic or slowly bactericidal”. Also, the “effect on membrane potential” value in [3] is on record as “failed to affect the membrane potential”.

The values are drawn from paper PMC4207537 (Journal of Medicinal Chemistry, 2014).
